Consider nine compounds from ChEMBL document CHEMBL1126556, “Novel antiasthmatic agents with dual activities of thromboxane A2 synthetase inhibition and bronchodilation. 1. 2-[2-(1-Imidazolyl)alkyl]-1(2H)-phthalazinones” (J Med Chem, 1993).

The target of data set [1] is T1, Thromboxane-A synthase (Rattus norvegicus) (UniProt P49430).
T1 sequence (whole entry): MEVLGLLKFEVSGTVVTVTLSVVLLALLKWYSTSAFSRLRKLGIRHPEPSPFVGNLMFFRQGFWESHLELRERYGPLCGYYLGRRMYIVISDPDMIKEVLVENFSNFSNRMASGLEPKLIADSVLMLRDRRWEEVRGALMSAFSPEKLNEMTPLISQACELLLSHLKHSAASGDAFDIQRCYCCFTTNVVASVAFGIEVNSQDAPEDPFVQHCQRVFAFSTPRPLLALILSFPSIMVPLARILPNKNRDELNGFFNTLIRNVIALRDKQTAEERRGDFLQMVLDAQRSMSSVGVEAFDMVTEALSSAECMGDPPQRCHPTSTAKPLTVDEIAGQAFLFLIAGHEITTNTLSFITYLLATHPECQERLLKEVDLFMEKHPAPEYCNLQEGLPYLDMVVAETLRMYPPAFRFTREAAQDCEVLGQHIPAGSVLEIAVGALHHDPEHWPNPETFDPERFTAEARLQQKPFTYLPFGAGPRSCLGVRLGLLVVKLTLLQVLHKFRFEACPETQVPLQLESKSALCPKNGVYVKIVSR
Put plainly: Tested for inhibition of thromboxane A2 (TXA2) production in rat serum by ex vivo assay after peroral dose of 30 mg/kg. The class given is functional, organism-based. Also on record: dose 30 mg/kg. In a few lines: (§1)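 Male SD rats (240–260 g), fasted 20 h, dosed orally in 0.5% carboxymethylcellulose or given vehicle. After 1 h under ether, 2 mL cardiac blood was drawn and clotted 90 min at 37 °C. Serum was EtOH-deproteinized and stored at -20 °C. TXB₂ measured by radioimmunoassay. % inhibition calculated against each vehicle control group.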

For data set [2], the system named is Thromboxane-A synthase (Oryctolagus cuniculus). As to the kind of experiment: Tested for inhibition of thromboxane A2 (TXA2) production in rabbit by in vitro assay at 1 uM.
In data set [3] the test system is Cavia porcellus. Put plainly: In vivo inhibitory effect on airway constriction induced by histamine 2-5 micro g/kg iv at 1 min after 10 mg/kg intravenous dose in anesthetized guinea pigs. The class given is functional. In a few lines:
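Male Dunkin-Hartley guinea pigs, anesthetized with pentobarbital 35 mg/kg ip, cannulated at jugular vein and trachea, ventilated at 10 mL/kg and 60 strokes/min. Insufflation pressure recorded continuously by transducer. Histamine given iv every 10 min until the constriction was reproducible. Compound 10 mg/kg iv given 1 min before the next challenge. Result is mean % inhibition against control response, from ≥3 experiments.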

Data set [4] is described as follows: Partition coefficient (logP). Format: physicochemical. To be noted: octanol/water.
For data set [5], the species on record is Cavia porcellus. Put plainly: Tested in vitro for bronchodilatory activity by spontaneous tone inhibition in guinea pig tracheal strips. The class given is functional. To be noted: Trachea.
For a further data set, the system named is Rattus norvegicus. Put plainly: Tested for inhibition of TXA2 production in rat serum by ex vivo assay after peroral dose of 3 mg/kg. Format: functional. To be noted: route oral. Put shortly: as §1

pIC50: −log10 of the molar value.

As for `O=c1c2ccccc2c(-c2ccccn2)nn1CCn1ccnc1`, the inhibition is 41% in data set [1] and 20% in data set [2]. Testing at 10 mg/kg in the data set with Cavia porcellus [3] gave an inhibition in vivo of 30%. The compound also returned a logP in data set [4] of 0.87. This compound also showed a pIC50 in the data set listed under Cavia porcellus [5] of 4.37.
In the same order, the values of `CSc1ccc(-c2nn(CCn3ccnc3)c(=O)c3ccccc23)cc1` are 67%, 83%, 73%, 2.7 and 5.35.
As for `O=c1c2ccccc2c(-c2cccnc2)nn1CCn1ccnc1`, in data set [1], the inhibition worked out at 90%. Besides, the inhibition in vivo at 10 mg/kg with Cavia porcellus [3] came to 97%. This compound also came in with a logP in data set [4] of 0.66. The same compound yielded an inhibition in vivo at 3 mg/kg in the data set with Rattus norvegicus of 63%. The compound also had a pIC50 in the data set filed under Cavia porcellus [5] of 4.57.
Consider `O=c1c2ccccc2c(-c2cccs2)nn1CCn1ccnc1`, for which the inhibition in data set [1] is 47%; in data set [2] it was 22%. The same compound returned an inhibition in vivo at 10 mg/kg in the data set on Cavia porcellus [3] of 84%. Besides, in data set [4], the logP was found to be 1.99. The compound further had a pIC50 in the data set filed under Cavia porcellus [5] of 5.45.
In the same order, the values of `O=c1c2ccccc2c(-c2ccccc2)nn1CCn1ccnc1` are 0%, 41%, 88%, 2.14 and 5.88.
Taken in the same sequence, the figures for `CCc1ccc(-c2nn(CCn3ccnc3)c(=O)c3ccccc23)cc1` were 55%, 79%, 8%, 3.17 and 5.11.
Taken in the same sequence, the figures for `COc1ccc(-c2nn(CCn3ccnc3)c(=O)c3ccccc23)cc1` were 50%, 74%, 0%, 2.06 and 4.60.
`O=c1c2ccccc2c(C2CCCCC2)nn1CCn1ccnc1`: the values for the inhibition in data set [1] and in data set [2] were 28% and 32%, respectively. In the data set on Cavia porcellus [3], this compound had an inhibition in vivo at 10 mg/kg of 71%. The same compound came in with a logP in data set [4] of 3.19. Moreover, the pIC50 in the data set listed under Cavia porcellus [5] is 6.17.
Taken in the same sequence, the figures for `O=c1c2ccccc2c(-c2ccncc2)nn1CCn1ccnc1` were 47%, 27%, 100%, 0.66 and 4.62.

The term inhibition denotes the drop in the measured response relative to a control, in per cent. In general, inhibition in vivo refers to the drop in the measured response relative to a control, in per cent. High values mean a response far below the control, low ones a response near the control. The logP is a log measure of how a compound divides between an organic and an aqueous phase. The term pIC50 denotes −log10 of the IC50, conventionally taken in molar units. Read a low pIC50 as a high IC50.
